From PubChem BioAssay
Sampled rows, rich in hits. Any-hit rate of the full collection: about 2.3%.
TRPC4 PAM: allosterically enhances the mouse TRPC4 cation channel; B-score at 10 µM; AID 2227; HEK293 TRPC4beta/mu-opioid, DAMGO EC20, Fluo-4 Ca2+ flux; hits give high values; actives 0.42% (n = 310,000); Q9QUQ5;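 active = B-score of calcium response area above 5 SD of library B-scores, with initial fluorescence ratio within 5 SD of library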
Target sequence (Q9QUQ5 whole entry, looked up): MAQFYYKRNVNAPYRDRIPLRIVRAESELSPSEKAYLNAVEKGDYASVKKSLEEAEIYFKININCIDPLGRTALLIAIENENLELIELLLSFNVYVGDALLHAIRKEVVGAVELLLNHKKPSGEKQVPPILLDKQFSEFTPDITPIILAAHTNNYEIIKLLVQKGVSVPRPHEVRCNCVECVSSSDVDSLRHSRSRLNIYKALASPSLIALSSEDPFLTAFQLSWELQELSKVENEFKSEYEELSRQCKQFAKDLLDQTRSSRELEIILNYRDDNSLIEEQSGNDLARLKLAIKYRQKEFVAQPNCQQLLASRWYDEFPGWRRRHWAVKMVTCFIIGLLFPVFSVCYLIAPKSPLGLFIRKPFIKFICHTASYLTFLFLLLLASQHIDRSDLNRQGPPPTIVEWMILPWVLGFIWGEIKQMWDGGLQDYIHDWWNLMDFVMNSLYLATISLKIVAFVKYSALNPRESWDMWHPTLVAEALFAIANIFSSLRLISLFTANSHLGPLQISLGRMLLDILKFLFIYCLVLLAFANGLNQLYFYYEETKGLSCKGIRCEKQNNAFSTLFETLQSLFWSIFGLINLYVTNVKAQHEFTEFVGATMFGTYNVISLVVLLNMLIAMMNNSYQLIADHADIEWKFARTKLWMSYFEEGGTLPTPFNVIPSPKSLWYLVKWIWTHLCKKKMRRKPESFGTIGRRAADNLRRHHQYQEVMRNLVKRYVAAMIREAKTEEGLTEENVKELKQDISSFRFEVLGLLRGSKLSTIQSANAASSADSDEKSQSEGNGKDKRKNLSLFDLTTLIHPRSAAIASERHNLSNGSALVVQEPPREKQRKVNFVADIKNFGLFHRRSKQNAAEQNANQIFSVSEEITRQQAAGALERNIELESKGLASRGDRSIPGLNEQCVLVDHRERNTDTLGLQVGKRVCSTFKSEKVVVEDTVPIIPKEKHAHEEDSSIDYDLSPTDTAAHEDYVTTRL
TRPC4 act: activators of mouse TRPC4 channel; Q9QUQ5; B-score at 10 µM; HEK293 TRPC4beta/mu-opioid, Fluo4 calcium fluorescence; hits give high values; AID 2237; actives 0.49% (n = 310,000);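 active = B-score above 5 SD of library B-scores, and initial fluorescence ratio not above library mean plus 5 SD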;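 also: positive B-score marks a calcium rise read as TRPC4 activation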
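system = HEK293 cells stably co-expressing mouse TRPC4beta and mu-opioid receptor | schedule = Fluo4 dye loading 45 min at room temperature, 110 s recording | measure = B-scored integrated calcium fluorescence ratio | signal = Fluo4 calcium-sensitive dye fluorescence, kinetic, 1 Hz baseline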
TRPC6 inh: mouse TRPC6 channel inhibition; actives 1.1% (n = 310,000); Q61143; AID 2553; B-score at 10 µM; HEK293-TRPC6, membrane potential dye, ACh-evoked depolarization; hits give low values;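 active = B-score under library mean minus 3 SD, initial fluorescence not abnormally high, positive integrated signal ratio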;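 also: B-score derived from integrated fluorescence ratio over the kinetic read; more negative B-score means stronger inhibition of depolarization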
TRPC4 inh: blocks the mouse TRPC4 cation channel; Q9QUQ5; AID 2247; HEK293 TRPC4beta/mu-opioid, DAMGO-evoked Fluo4 calcium flux; hits give low values; actives 0.39% (n = 300,000); B-score at 10 µM;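 active = B-score over 3 SD under the library average, no early fluorescence shift, positive overall ratio signal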
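Material: HEK293 cells with stable TRPC4beta plus mu-opioid receptor expression / Probe or stimulus: DAMGO in two steps, submaximal then maximal / Compound: single concentration per test compound / Technique: kinetic Fluo4 fluorescence imaging of calcium influx / Read-out: per-well B score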
TRPC6 activator: activates the mouse TRPC6 cation channel. Q61143. actives 0.13% (n = 310,000). B-score at 10 µM. HEK293-TRPC6 membrane potential dye fluorescence; hits give high values. AID 2550;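 active = B-score of the integrated fluorescence ratio above library mean plus 3 SD, and starting fluorescence ratio within library mean plus 5 SD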;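 also: higher score means more depolarization so channel activation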
TRPC4 spec 2: second check of whether TRPC6 inhibitors also affect mouse TRPC4; shares compounds with TRPC6 inh; HEK293 TRPC4/MOR, membrane potential dye fluorescence; channel activated by saturating DAMGO dose; inhibition, % at 10 µM; actives 42% (n = 920); AID 2776;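 active = compounds whose fluorescence signal differed from control wells by over 3 SD, either direction, in both duplicate plates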
TRPC4 spec: selectivity of TRPC6 inhibitors: effect on mouse TRPC4; shares compounds with TRPC6 inh; HEK293 TRPC4/mu-opioid, membrane potential fluorescence; activity change, negative = inhibition, % at 10 µM; actives 61% (n = 920); AID 2777;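 active = rise or fall in signal beyond 3 SD of buffer-only wells in both replicate plates, either sign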;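 also: integrated kinetic ratio of fluorescence range over baseline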
HEK293 MPD ctr 2-1: second counter-screen for TRPC6 inhibitors: parental HEK293 cells | signal change vs control, % at 10 µM | shares compounds with TRPC6 inh | AID 2779 | parental HEK293 membrane potential dye fluorescence; maximal acetylcholine challenge after compound addition | actives 31% (n = 920);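 active = membrane potential signal moving either way by over 3 SD of the maximum-effect control, in both duplicate plates, meaning non-specific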
HEK293 MPD ctr-1: counter-screen for TRPC6 inhibitors: effect in parental HEK293 cells. parental HEK293 membrane potential dye fluorescence. membrane potential signal change, % at 10 µM. AID 2780. shares compounds with TRPC6 inh. actives 60% (n = 920);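 active = membrane potential signal shifting up or down by more than 3 SD of buffer-only wells, on both duplicate plates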
HEK293 MPD ctr-2: checks TRPC6 modulator effects in parental HEK293 cells. shares compounds with TRPC6 inh. membrane potential dye fluorescence. membrane potential signal change, % at 10 µM. actives 51% (n = 2,400);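 active = membrane potential signal moves up or down beyond 5 SD from buffer-only wells, on both duplicate plates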
HEK293 MPD ctr 2-2: second check of TRPC6 modulator effects in parental HEK293 cells; membrane potential dye fluorescence; after compound, maximal acetylcholine stimulation; inhibition, % at 10 µM; actives 14% (n = 2,400); shares compounds with TRPC6 inh; AID 488926;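 active = membrane potential signal drops by more than 5 SD from the mean control signal, in both duplicate plates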
TRPC4/MOR mod: tests whether TRPC6 modulators also affect mouse TRPC4. shares compounds with TRPC6 inh. HEK293 TRPC4/mu-opioid, membrane potential fluorescence. percent change from control (negative = decrease, positive = increase), % at 10 µM. actives 69% (n = 2,400);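 active = membrane potential signal moved up or down beyond 5 SD of buffer control wells, in both duplicate plates, actives on both sides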
TRPC4/MOR inh 2: second selectivity test of TRPC6 modulators against mouse TRPC4; actives 55% (n = 2,400); HEK293 TRPC4/mu-opioid, membrane potential dye fluorescence; stimulated with maximal-effect DAMGO; inhibition, % at 10 µM; shares compounds with TRPC6 inh;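 active = drop in membrane potential signal beyond 5 SD of the control wells in both duplicate plates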;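 also: TRPC4 counter screen for TRPC6 hits run under conditions tuned for TRPC6 not TRPC4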
TRPC6 block conf: mouse TRPC6 inhibitor confirmation; HEK293-TRPC6, membrane potential dye, ACh-evoked depolarization; inhibition, % at 10 µM; actives 43% (n = 3,300); shares compounds with TRPC6 inh;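 active = fluorescence ratio falls more than 5 SD below the full-stimulation control mean, in both duplicate runs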;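 also: integrated fluorescence ratio of peak minus minimum over baseline after agonist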
TRPC6 act confirm: mouse TRPC6 activator confirmation. shares compounds with TRPC6 inh. HEK293-TRPC6 membrane potential dye fluorescence, FDSS. activation, % at 10 µM. actives 11% (n = 2,800);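 active = ratio signal rise beyond 5 SD above unstimulated control wells' mean, seen in both duplicate runs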
Large screens that a line does not name were inactive (follow-up assays come after a bar, where shown).

CCOC(=O)C1(Cc2ccccc2)CCN(Cc2cccc3nccnc23)CC1	none
Cc1c(F)cccc1NS(=O)(=O)c1ccc2c(c1)c(C)cc(=O)n2C	TRPC6 inh -6.8 | TRPC4 spec 2 inactive | TRPC4 spec inactive | HEK293 MPD ctr 2-1 inactive | HEK293 MPD ctr-1 inactive | TRPC6 block conf inactive | TRPC6 act confirm inactive
CCCN1C2CCCC1CC(NC(=O)Nc1cccc(C(C)=O)c1)C2 (stereo not drawn)	TRPC6 inh -6.1 | HEK293 MPD ctr-2 inactive | HEK293 MPD ctr 2-2 inactive | TRPC4/MOR mod inactive | TRPC4/MOR inh 2 inactive | TRPC6 block conf inactive
O=C(CCS(=O)(=O)c1ccc(Br)s1)Nc1ccccc1Br	none
Cc1cc(N2CCOCC2)nc2ccc(NC(=O)CCC(=O)N3CCCC(C)C3)cc12 (stereo not drawn)	TRPC6 inh -6 | HEK293 MPD ctr-2 -68% | HEK293 MPD ctr 2-2 inactive | TRPC4/MOR mod -18% | TRPC4/MOR inh 2 36% | TRPC6 block conf inactive | TRPC6 act confirm inactive
COc1ccc(OC)c(Nc2cc(C(=O)NCCCN3CCOCC3)c3ccccc3n2)c1	TRPC6 inh -5.54 | HEK293 MPD ctr-2 inactive | HEK293 MPD ctr 2-2 inactive | TRPC4/MOR mod inactive | TRPC4/MOR inh 2 45.0% | TRPC6 block conf inactive | TRPC6 act confirm inactive
Cc1ccc(NC(=S)NCCN(C2CCCCC2)C2CCCC2)cc1C	TRPC6 inh -5.2 | HEK293 MPD ctr-2 110% | HEK293 MPD ctr 2-2 inactive | TRPC4/MOR mod 16% | TRPC4/MOR inh 2 66% | TRPC6 block conf inactive
COc1ccc2c(c1)c1c3n2CCN(C)C3=NCC1	TRPC6 inh -13 | HEK293 MPD ctr-2 -290% | HEK293 MPD ctr 2-2 90% | TRPC4/MOR mod -44% | TRPC4/MOR inh 2 46% | TRPC6 block conf 58% | TRPC6 act confirm inactive
COc1ccc(Br)cc1CNC(=O)C1CCCN(S(=O)(=O)N2CC(C)CC(C)C2)C1 (stereo not drawn)	none
Cc1cc(C(=O)CN2C(=O)C(=O)N(CC(C)C)C2=O)c(C)n1-c1ccccc1F	TRPC4 PAM 15
O=C(/C(=C/c1ccc(Cl)cc1)c1nc2ccccc2[nH]1)c1cccs1	TRPC6 inh -6.82 | TRPC4 spec 2 inactive | TRPC4 spec inactive | HEK293 MPD ctr 2-1 inactive | HEK293 MPD ctr-1 inactive | TRPC6 block conf inactive | TRPC6 act confirm inactive
COc1cc(C2C(C#N)=C(N)Oc3cc(N(C)C)ccc32)cc2c1OCO2 (stereo not drawn)	TRPC4 act 64, TRPC6 activator 11.6 | HEK293 MPD ctr-2 256.0% | HEK293 MPD ctr 2-2 inactive | TRPC4/MOR mod 53.0% | TRPC4/MOR inh 2 inactive | TRPC6 block conf inactive | TRPC6 act confirm 62.0%
Cn1c(/C=N/c2nc3ccccc3[nH]2)nc2ccccc21	none
CCOc1cc(/C=N/NC(=O)c2cccnc2)ccc1OC(=O)c1ccco1	none
CC(C)C(NS(=O)(=O)c1ccc2c(c1)C(C)(C)C(=O)N2C)C(=O)NCc1ccc(F)cc1 (stereo not drawn)	none
CCN(CC)S(=O)(=O)c1ccc(NC(=O)C(C)N(c2ccc(OC)cc2)S(C)(=O)=O)cc1 (stereo not drawn)	none
Cn1cc(CN2CCN(c3ccccc3)CC2)c2ccccc21	TRPC6 inh -5.55 | HEK293 MPD ctr-2 inactive | HEK293 MPD ctr 2-2 inactive | TRPC4/MOR mod 12.0% | TRPC4/MOR inh 2 43.0% | TRPC6 block conf inactive | TRPC6 act confirm inactive
COc1ccccc1C(=O)NC(=O)Nc1nc(-c2ccccc2)cc(C(F)(F)F)n1	none
c1ccc2c(c1)CCc1ccccc1C2=C1CCNCC1	TRPC6 inh -7.19 | TRPC4 spec 2 60.0% | TRPC4 spec 3.8% | HEK293 MPD ctr 2-1 inactive | HEK293 MPD ctr-1 2.8% | TRPC6 block conf inactive | TRPC6 act confirm inactive
CCCCN(C)CC(O)Cn1cc(/C=C/C(=O)c2cccs2)c2ccccc21 (stereo not drawn)	none
N=c1c2c(-c3ccccc3)c(-c3ccccc3)n(Cc3ccco3)c2ncn1CCCO	TRPC6 inh -5.1 | HEK293 MPD ctr-2 150% | HEK293 MPD ctr 2-2 inactive | TRPC4/MOR mod 20% | TRPC4/MOR inh 2 76% | TRPC6 block conf inactive
COc1ccc(CNC(=O)N2CCN(c3ccccc3OC)CC2)cc1	none
CCOC(=O)CNC(=S)N(Cc1ccco1)Cc1ccccc1Cl	TRPC6 inh -5.78 | HEK293 MPD ctr-2 inactive | HEK293 MPD ctr 2-2 inactive | TRPC4/MOR mod 11.5% | TRPC4/MOR inh 2 inactive | TRPC6 block conf inactive | TRPC6 act confirm inactive
COC(=O)c1cc(C(=O)c2cc(F)ccc2O)cn2c(=O)c3c(C)c(C)sc3nc12	TRPC6 inh -5.4 | HEK293 MPD ctr-2 inactive | HEK293 MPD ctr 2-2 inactive | TRPC4/MOR mod inactive | TRPC4/MOR inh 2 44% | TRPC6 block conf inactive | TRPC6 act confirm inactive
COc1ccc(S(=O)(=O)N2CCN(Cc3ccc4c(c3)OCO4)CC2)cc1	none
CCOC(=O)C1=C(CNCc2ccccc2Cl)NC(=O)NC1c1cccc([N+](=O)[O-])c1 (stereo not drawn)	none
O=C(OC1CCN(c2ncc(C(F)(F)F)cc2Cl)CC1)c1ccccc1	none
O=C(Cc1cccs1)NC1CCCC1	none
